These results are taken from ChEMBL document CHEMBL4376891, “Benzenesulfonamide Derivatives as Calcium/Calmodulin-Dependent Protein Kinase Inhibitors and Antiviral Agents against Dengue and Zika Virus Infections” (J Med Chem, 2020).

Series [1] can be described thus: Cytotoxicity against human BE(2)-C cells assessed as cell proliferation at 6.25 uM incubated overnight by XTT assay relative to control. In kind it is cell-based. The settings on record: read-out: Activity. For orientation: Formazan colour is commonly taken as a measure of viable cells.
Series [2] concerns dengue virus type 2. In words: Antiviral activity against eGFP-fused Dengue virus 2 infected in human BE(2)-C cells assessed as viral infection level by measuring intensity of eGFP emission from infected cells at 1.56 uM incubated for 24 hrs relative to control. The format is functional. In a few lines: (§1)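 BE(2)C cells, in RPMI 1640 with 10% FBS, were infected with DENV-2-eGFP reporter virus (MOI 1) for 24 h with or without compound, using DMSO as solvent control. Cells were fixed in 4% paraformaldehyde and stained with Hoechst, then imaged by high-content analysis. eGFP intensity per cell number is given as % of solvent control. Values are means of 3 experiments.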

The test system of series [3] is dengue virus type 2. In words: Antiviral activity against eGFP-fused Dengue virus 2 infected in human BE(2)-C cells assessed as viral infection level by measuring intensity of eGFP emission from infected cells at 3.13 uM incubated for 24 hrs relative to control. The format is functional. In a few lines: as §1
The target of series [4] is Calcium/calmodulin-dependent protein kinase type II subunit alpha (Homo sapiens, UniProt Q9UQM7). In words: Inhibition of human CaMKIIalpha using calmodulin and syntide-2 incubated for 15 mins by ELISA. (An ELISA detects its analyte on a solid surface through an enzyme-linked reagent.)

Activity calls are given as the source filed them. The rule behind the calls is not given here.

Chain of Calcium/calmodulin-dependent protein kinase type II subunit alpha (Q9UQM7 whole entry): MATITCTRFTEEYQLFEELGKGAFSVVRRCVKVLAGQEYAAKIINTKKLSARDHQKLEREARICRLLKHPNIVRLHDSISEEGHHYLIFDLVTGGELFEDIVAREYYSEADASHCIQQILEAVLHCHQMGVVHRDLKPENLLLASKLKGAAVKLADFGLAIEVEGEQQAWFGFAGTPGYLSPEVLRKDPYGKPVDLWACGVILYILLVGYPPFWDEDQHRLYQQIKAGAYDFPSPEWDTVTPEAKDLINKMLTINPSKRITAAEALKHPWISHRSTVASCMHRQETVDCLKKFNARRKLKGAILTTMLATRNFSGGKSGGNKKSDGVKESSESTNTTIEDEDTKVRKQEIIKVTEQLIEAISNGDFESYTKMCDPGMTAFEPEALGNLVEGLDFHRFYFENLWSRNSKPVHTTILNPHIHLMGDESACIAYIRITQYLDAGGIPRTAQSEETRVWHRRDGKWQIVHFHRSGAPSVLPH

With `O=C(CCCN(c1ccccc1)S(=O)(=O)c1ccc(OC(F)(F)F)cc1)C1CCCC1`, the viability at 6.25 µM in series [1] turned out to be 92.4%. Further, the Activity amounted to 102.6% with dengue virus type 2 [2] and 118.2% in the series on dengue virus type 2 [3].

For `COc1ccc(S(=O)(=O)N(CCCC(=O)C2CCCCCC2)c2ccc(C3CCCCC3)cc2)cc1`, the Activity with dengue virus type 2 [2] is recorded as 36.1%; with dengue virus type 2 [3], 13.8%.

Turning to `COc1ccc(S(=O)(=O)N(CCCC(C)=O)c2ccccc2)cc1`, the viability at 6.25 µM in series [1] came to 106%. Moreover, the Activity with dengue virus type 2 [2] worked out at 92.8%; with dengue virus type 2 [3], 100.8%.

With `COc1ccc(S(=O)(=O)N(CCCC(=O)C2CCCCC2)c2ccccc2)cc1`, the viability at 6.25 µM in series [1] worked out at 107%. The Activity in the series on dengue virus type 2 [2] is on record as 68.9%; in the series on dengue virus type 2 [3], 63.3%.

In the case of `COc1ccc(S(=O)(=O)N(CCCC(=O)c2ccc(F)cc2)c2ccccc2)cc1`, the viability at 6.25 µM in series [1] was 56.1%. Further, the Activity with dengue virus type 2 [2] turned out to be 55.9%; in the series with dengue virus type 2 [3], 39.3%.

Take `COc1ccc(S(=O)(=O)N(CCCC(=O)C2CCCCCC2)C2CCCCC2)cc1`: the viability at 6.25 µM in series [1] is 97.5%. The Activity in the series with dengue virus type 2 [2] was found to be 85.7%; in the series on dengue virus type 2 [3], 65.7%.

In the case of `O=C(CCCN(c1ccccc1)S(=O)(=O)c1ccc(Oc2ccccc2)cc1)C1CCCCCC1`, the viability at 6.25 µM in series [1] came to 95.5%. Besides, the Activity is recorded as 74.7% in the series on dengue virus type 2 [2] and 73.4% in the series on dengue virus type 2 [3].

Take `COc1ccc(S(=O)(=O)N(CCCC(=O)C2CCCCCC2)c2ccc3c(c2)CCCC3)cc1`: the viability at 6.25 µM in series [1] is 104%. The values for the Activity in the series with dengue virus type 2 [2] and in the series on dengue virus type 2 [3] were 87.2% and 21.5%, respectively.

For `COc1ccc(S(=O)(=O)N(CCCC(=O)C2C3CC4CC(C3)CC2C4)c2ccccc2)cc1` (configuration not stated), in series [1], the viability at 6.25 µM was 96.7%. The Activity in the series on dengue virus type 2 [2] is given as 57.3%; in the series with dengue virus type 2 [3], 51.1%.

As to `COc1ccc(S(=O)(=O)N(CCCC(O)c2ccc(F)cc2)c2ccccc2)cc1` (configuration not stated), the viability at 6.25 µM in series [1] was found to be 76.3%. Moreover, the inhibition entry in series [4] is “Active”. Also, the Activity in the series with dengue virus type 2 [2] worked out at 59.4%; with dengue virus type 2 [3], 48.5%.

In the case of `Cc1ccc(S(=O)(=O)N(CCCC(=O)C2CCCCCC2)c2ccccc2)cc1`, the viability at 6.25 µM in series [1] stood at 99.5%. Also, the Activity in the series on dengue virus type 2 [2] is 93.9%; with dengue virus type 2 [3] it was 76.9%.

In the case of `COc1ccc(S(=O)(=O)N(CCO)c2ccccc2CN(C)C/C=C/c2ccc(Cl)cc2)cc1`, in series [1], the viability at 6.25 µM turned out to be 84.3%. The Activity with dengue virus type 2 [2] is 30.5%; in the series with dengue virus type 2 [3], 14.5%.

On to `COc1ccc(S(=O)(=O)N(CCCC(=O)C2CCC2)c2ccccc2)cc1`, for which the viability at 6.25 µM in series [1] is 93.9%. Besides, the Activity with dengue virus type 2 [2] was 42.8%; in the series with dengue virus type 2 [3], 33%.

`COc1ccc(S(=O)(=O)N(CCCC(=O)C2CCCC2)c2ccccc2)cc1`: the Activity is listed as 34.6% in the series on dengue virus type 2 [2] and 25.1% in the series with dengue virus type 2 [3].

Regarding `COc1ccc(S(=O)(=O)N(C)CCCC(=O)c2ccc(F)cc2)cc1`, the viability at 6.25 µM in series [1] amounted to 106%. The Activity in the series on dengue virus type 2 [2] is listed as 100%; with dengue virus type 2 [3], 100.9%.

Regarding `COc1ccc(S(=O)(=O)NCCCC(=O)c2ccc(F)cc2)cc1`, the viability at 6.25 µM in series [1] stood at 106%. For the same compound, the inhibition result in series [4] was “Active”. The Activity in the series with dengue virus type 2 [2] came to 110.1%; in the series with dengue virus type 2 [3], 122.6%.

In the case of `CN([C@@H](Cc1ccc(OS(=O)(=O)c2cccc3cnccc23)cc1)C(=O)N1CCN(c2ccccc2)CC1)S(=O)(=O)c1cccc2cnccc12`, in series [1], the viability at 6.25 µM turned out to be 65.7%. Also, in series [4], the IC50 (usually the concentration at which inhibition is half-maximal) came out at 1.03 µM. The Activity in the series with dengue virus type 2 [2] came out at 33.5%; in the series on dengue virus type 2 [3], 22.3%.
